# Results published in ChEMBL document CHEMBL1140227, “Histone deacetylase inhibitors through click chemistry” (J Med Chem, 2008).
# Experiments:
# Type in all cases: functional
# SN12C = experiment: Growth inhibition of human SN12C cells at 10 uM relative to control; conditions: values are per cent of control
# Outline: (§1)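 Single-dose preliminary screen in the NCI human cancer cell line panel, run by the NIH. Percent inhibition of cell line growth was calculated by comparison with untreated samples.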
# TK-10 = experiment: Growth inhibition of human TK10 cells at 10 uM relative to control; conditions: values are per cent of control
# Outline: (§2)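 Single-dose NCI human tumour cell line screen, run by the NIH. Percent inhibition of cell line growth was calculated by comparison with untreated samples.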
# UO-31 = experiment: Growth inhibition of human UO31 cells at 10 uM relative to control; conditions: values are per cent of control; outline: as §2
# M14 = experiment: Growth inhibition of human M14 cells at 10 uM relative to control; conditions: values are per cent of control; outline: as §1
# Malme-3M = experiment: Growth inhibition of human MALME-3M cells at 10 uM relative to control; conditions: values are per cent of control; outline: as §1
# SK-MEL-2 = experiment: Growth inhibition of human SK-MEL-2 cells at 10 uM relative to control; conditions: values are per cent of control; outline: as §1
# SK-MEL-5 = experiment: Growth inhibition of human SK-MEL-5 cells at 10 uM relative to control; conditions: values are per cent of control; outline: as §1
# UACC-257 = experiment: Growth inhibition of human UACC257 cells at 10 uM relative to control; conditions: values are per cent of control; outline: as §2
# UACC-62 = experiment: Growth inhibition of human UACC62 cells at 10 uM relative to control; conditions: values are per cent of control; outline: as §2
# DU-145 = experiment: Growth inhibition of human DU145 cells at 10 uM relative to control; conditions: values are per cent of control; outline: as §1
# PC-3 = experiment: Growth inhibition of human PC3 cells at 10 uM relative to control; conditions: values are per cent of control; outline: as §1
# SF-268 = experiment: Growth inhibition of human SF268 cells at 10 uM relative to control; conditions: values are per cent of control; outline: as §1
# SF-295 = experiment: Growth inhibition of human SF295 cells at 10 uM relative to control; conditions: values are per cent of control; outline: as §1
# SF-539 = experiment: Growth inhibition of human SF539 cells at 10 uM relative to control; conditions: values are per cent of control; outline: as §1
# SNB-19 = experiment: Growth inhibition of human SNB19 cells at 10 uM relative to control; conditions: values are per cent of control; outline: as §1
# SNB-75 = experiment: Growth inhibition of human SNB75 cells at 10 uM relative to control; conditions: values are per cent of control; outline: as §2
# U-251 = experiment: Growth inhibition of human U251 cells at 10 uM relative to control; conditions: values are per cent of control; outline: as §2
# cells = conditions: Homo sapiens, Cancer cell lines
# A549 = experiment: Growth inhibition of human A549 cells at 10 uM relative to control; conditions: values are per cent of control; outline: as §1
# EKVX = experiment: Growth inhibition of human EKVX cells at 10 uM relative to control; conditions: values are per cent of control; outline: as §1
# HOP-62 = experiment: Growth inhibition of human HOP62 cells at 10 uM relative to control; conditions: values are per cent of control; outline: as §1
# NCI-H226 = experiment: Growth inhibition of human NCI-H226 cells at 10 uM relative to control; conditions: values are per cent of control; outline: as §1
# NCI-H23 = experiment: Growth inhibition of human NCI-H23 cells at 10 uM relative to control; conditions: values are per cent of control; outline: as §1
# NCI-H322M = experiment: Growth inhibition of human NCI-H322M cells at 10 uM relative to control; conditions: values are per cent of control; outline: as §1
# NCI-H460 = experiment: Growth inhibition of human NCI-H460 cells at 10 uM relative to control; conditions: values are per cent of control; outline: as §1
# NCI-H522 = experiment: Growth inhibition of human NCI-H522 cells at 10 uM relative to control; conditions: values are per cent of control; outline: as §1
# COLO 205 = experiment: Growth inhibition of human COLO205 cells at 10 uM relative to control; conditions: values are per cent of control; outline: as §1
# HCC 2998 = experiment: Growth inhibition of human HCC2998 cells at 10 uM relative to control; conditions: values are per cent of control; outline: as §1
smiles,measurement,setting,value
O=C(Cn1cc(C(=O)NO)nn1)c1ccccc1,"growth, % of control at 10 µM",SN12C,97.7%
same,"growth, % of control at 10 µM",TK-10,113%
same,"growth, % of control at 10 µM",UO-31,84.7%
same,"growth, % of control at 10 µM",M14,94.1%
same,"growth, % of control at 10 µM",Malme-3M,107%
same,"growth, % of control at 10 µM",SK-MEL-2,-26.8%
same,"growth, % of control at 10 µM",SK-MEL-5,111%
same,"growth, % of control at 10 µM",UACC-257,112%
same,"growth, % of control at 10 µM",UACC-62,93.3%
same,"growth, % of control at 10 µM",DU-145,135%
same,"growth, % of control at 10 µM",PC-3,82.1%
same,"growth, % of control at 10 µM",SF-268,104%
same,"growth, % of control at 10 µM",SF-295,126%
same,"growth, % of control at 10 µM",SF-539,118%
same,"growth, % of control at 10 µM",SNB-19,95.9%
same,"growth, % of control at 10 µM",SNB-75,117%
same,"growth, % of control at 10 µM",U-251,96.9%
same,inhibition at 10 µM,cells,> 95%
same,"growth, % of control at 10 µM",A549,103%
same,"growth, % of control at 10 µM",EKVX,108%
same,"growth, % of control at 10 µM",HOP-62,118%
same,"growth, % of control at 10 µM",NCI-H226,87.6%
same,"growth, % of control at 10 µM",NCI-H23,110%
same,"growth, % of control at 10 µM",NCI-H322M,95.9%
same,"growth, % of control at 10 µM",NCI-H460,120%
same,"growth, % of control at 10 µM",NCI-H522,99.2%
same,"growth, % of control at 10 µM",COLO 205,123%
same,"growth, % of control at 10 µM",HCC 2998,107%
